The format of data set [1] is in vivo, human.
A short description of data set [2]: Biliary excretion in bile-cannulated rats. The format is in vivo. The conditions noted are these: data not shown.
The nature of data set [3]: Safety and tolerability. The format is in vivo, human. Put shortly: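 AEs and SAEs were monitored to Day 59 (Part 1) or Day 46 (Part 2), with a follow-up call ~7 days after discharge. Part 2 gave two 200-mg oral tablets, then 4 h later a 45 µg (~1 µCi) radiolabelled IV infusion over 15 min. TEAEs were summarised by treatment, MedDRA v24.0 system organ class and preferred term. Severity (mild/moderate/severe) was graded by the investigator.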

Data set [4] has as its target cytochrome P450 (CYP) 3A4 (Homo sapiens, UniProt P08684). The data set is described as follows: In vitro enzyme substrate studies, CYP3A4. The format is in vitro ADME.
The conditions of data set [5]: similar to Biopharmaceutics Classification System Class 2 compounds; cited from earlier work.
Data set [6] is described as follows: Estimated first-pass metabolism in gut and liver. The format is in vivo, human.
Data set [7] is classed as in vivo, human. Particulars: Part 1: single oral 400 mg [14C]-imlunestrant solution. Put shortly: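 Healthy women received a single oral 400 mg radiolabelled test compound solution (100 µCi). Urine was collected −12–0, 0–6, 6–12 and 12–24 h, then in 24-h intervals. Feces were pooled 0–24 h, then in 24-h intervals. Collection continued until ≥90% of dose was recovered and ≤1%/day for 2 consecutive days, or Day 22. Vomitus was collected within 4 h. Radioactivity was counted by LSC and reported as % and cumulative % of dose.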

Data set [8] in a line: Metabolite profiling and identification in plasma and feces. It counts as in vivo, human. Particulars: Part 1: oral 400 mg [14C]-imlunestrant solution. In a few lines: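 Part 1 plasma was sampled predose and 0.5–264 h after the oral radiolabelled dose. It was extracted twice with acetonitrile (3 volumes), dried, and reconstituted in 10 mM ammonium formate pH 9.0:methanol (80:20). Separation was on a C18 column with 10 mM ammonium formate pH 9.0 / methanol, gradient 20% to 90% B. Fecal metabolites were identified if ≥1% of dose across time points.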

For data set [9], the system named is P‐glycoprotein. The conditions noted are these: in vitro; cited from earlier work.
For data set [10] the following is noted: oral 200‐1200 mg once daily, patients, EMBER; cited from earlier work.
The subject of data set [11] is uridine 5′ diphospho‐glucuronosyltransferases (UGTs; including UGT1A1, UGT1A8, UGT1A3, UGT1A9, and UGT1A10). The data set is described as follows: In vitro enzyme substrate studies, UGTs. The format is in vitro ADME.
The format of data set [12] is in vivo. The conditions noted are these: female, human, plasma, po, 400 mg.
For data set [13] the following is noted: cited from earlier work.
Where [14] appears, read: Part 2: 45 µg [14C]-imlunestrant (1 µCi) IV infusion.
The mark [15] stands for this setting: female, human, plasma, intravenous, 45 µg.
Setting [16] is: female, human, plasma, iv, 45 µg.
Where [17] appears, read: female, human, plasma, po, 400 mg.
Where [18] appears, read: Part 1: 400 mg [14C]-imlunestrant oral (N=8).

The text below walks through data of article PMC12486192 (Clinical Pharmacology in Drug Development, 2025).

Where two headings read alike, the source gives them in different places.

cytochrome P450 (CYP) 3A4, sequence (P08684 whole entry): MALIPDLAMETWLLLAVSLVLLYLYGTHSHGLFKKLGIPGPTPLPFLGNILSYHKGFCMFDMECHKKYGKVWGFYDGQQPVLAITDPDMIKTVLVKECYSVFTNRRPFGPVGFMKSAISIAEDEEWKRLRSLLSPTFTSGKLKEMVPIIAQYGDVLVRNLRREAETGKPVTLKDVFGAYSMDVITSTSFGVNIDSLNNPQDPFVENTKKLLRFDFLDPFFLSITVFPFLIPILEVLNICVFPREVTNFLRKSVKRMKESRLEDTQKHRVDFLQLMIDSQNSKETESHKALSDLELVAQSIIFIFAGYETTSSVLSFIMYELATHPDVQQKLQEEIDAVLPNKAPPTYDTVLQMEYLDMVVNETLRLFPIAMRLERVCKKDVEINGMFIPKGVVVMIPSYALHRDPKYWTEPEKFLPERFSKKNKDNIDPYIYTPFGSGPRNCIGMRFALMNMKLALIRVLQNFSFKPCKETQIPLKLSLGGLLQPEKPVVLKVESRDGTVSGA

As usually defined, the AUC is concentration integrated over time. For orientation: Cmax means the peak of the concentration-time curve. What is called Tmax is the time at which the peak concentration occurs. By half-life is commonly meant the time in which the quantity being followed falls by half. High values mean slow loss, low ones fast loss. The term Vd denotes the apparent volume that relates the amount in the body to the concentration in plasma or blood. A low value points to confinement near the circulation. A word on the clearance: it is the volume of plasma or blood freed of the substance per unit of time. Low values mean inefficient removal, high ones efficient removal. As for `Oc1ccc2c3c(cnc2c1)-c1ccc(C(F)(F)F)cc1O[C@@H]3c1ccc(OCCN2CC(CF)C2)cc1` [Imlunestrant], in [1] (setting [14]), the “Time to Cmax of [14C]‐imlunestrant after start of intravenous infusion” value is at most 15 min and the “Time to Cmax of total radioactivity after start of intravenous infusion” value is at most 15 min. Moreover, in data set [1] (setting [15]), the AUC is 1.92 ng·h/mL, the Cmax is 0.585 ng/mL, the Tmax is 0.25 h and the half-life is 32.5 h. Further, in data set [1] (setting [16]), the Vd amounted to 1020 L and the clearance was 397 mL/min. In addition, in data set [1] (setting [17]), the Cmax amounted to 38.7 ng/mL, the Tmax was 4.37 h and the half-life is 32.1 h. The “Fraction of oral dose appearing as a glucuronide metabolite in bile” value in data set [2] is “substantial fraction”. Further, in data set [3] (setting [18]), the “All TEAEs: % of participants with TEAEs” value is reported as 100% and the “All TEAEs: number of participants with TEAEs” value turned out to be 8. Besides, the “All TEAEs: number of TEAEs” value in data set [3] (Part 2: 400 mg imlunestrant oral tablets + 45 µg [14C]-imlunestrant IV (N=8)) came to 5. Also, the Tolerability entry in data set [3] (single 400 mg oral solution or tablet/intravenous dose, fasted, healthy women) was “well tolerated”. In addition, the “Substrate of CYP3A4” value in data set [4] is listed as “substrate”. For the same molecule, in data set [5], the Permeability result is on record as “moderate to high”. Also, the “Fraction passing through the portal vein extracted by first‐pass metabolism in the liver” value in data set [6] is “Approximately 30%”. Further, the “Radioactivity recovered in the feces in the first 192 hours” value in data set [7] was “Over 90%”. The “Total radioactivity excreted via the feces” value in [7] (mean of 5 participants) amounted to 97.3%. In addition, in data set [8], the “Detectable in plasma up to” value was “up to 264 hours”. Besides, the “Substrate of the efflux transporter P‐glycoprotein” value in data set [9] is reported as “in vitro substrate”. Besides, in data set [10], the “Dose dependence of Cmax and AUC0‐∞” value is on record as “dose‐proportional increase”; the “Geometric mean t1/2” value is 25 to 30 h; the Median tmax result is reported as “approximately 4 hours”. In addition, the “Substrate of UGTs” value in [11] is given as “substrate”. Moreover, in data set [12], the peak level (Cmax) was 117 ng/mL and the half-life is 33.7 h.

For `C[C@]12CC[C@@H]3c4ccc(O)cc4C[C@@H](CCCCCCCCC[S+]([O-])CCCC(F)(F)C(F)(F)F)[C@H]3[C@@H]1CC[C@@H]2O` (stereo partly drawn) [fulvestrant], the Solubility result in data set [13] is reported as “poorly soluble”.
